Results as given in ChEMBL document CHEMBL4706589, “Discovery of 5-bromo-4-phenoxy-N-phenylpyrimidin-2-amine derivatives as novel ULK1 inhibitors that block autophagy and induce apoptosis in non-small cell lung cancer” (Eur J Med Chem, 2020).
Activity calls are given as the source filed them. The rule behind the calls is not given here.

How the values were obtained:
[1] = target: T1, Serine/threonine-protein kinase ULK1 (Homo sapiens) (UniProt O75385); assay: Inhibition of recombinant human ULK1 at 10 uM preincubated for 60 mins followed by substrate addition and measured after 30 mins by ADP-glo assay; settings: time 90.0 min
T1 sequence (whole entry): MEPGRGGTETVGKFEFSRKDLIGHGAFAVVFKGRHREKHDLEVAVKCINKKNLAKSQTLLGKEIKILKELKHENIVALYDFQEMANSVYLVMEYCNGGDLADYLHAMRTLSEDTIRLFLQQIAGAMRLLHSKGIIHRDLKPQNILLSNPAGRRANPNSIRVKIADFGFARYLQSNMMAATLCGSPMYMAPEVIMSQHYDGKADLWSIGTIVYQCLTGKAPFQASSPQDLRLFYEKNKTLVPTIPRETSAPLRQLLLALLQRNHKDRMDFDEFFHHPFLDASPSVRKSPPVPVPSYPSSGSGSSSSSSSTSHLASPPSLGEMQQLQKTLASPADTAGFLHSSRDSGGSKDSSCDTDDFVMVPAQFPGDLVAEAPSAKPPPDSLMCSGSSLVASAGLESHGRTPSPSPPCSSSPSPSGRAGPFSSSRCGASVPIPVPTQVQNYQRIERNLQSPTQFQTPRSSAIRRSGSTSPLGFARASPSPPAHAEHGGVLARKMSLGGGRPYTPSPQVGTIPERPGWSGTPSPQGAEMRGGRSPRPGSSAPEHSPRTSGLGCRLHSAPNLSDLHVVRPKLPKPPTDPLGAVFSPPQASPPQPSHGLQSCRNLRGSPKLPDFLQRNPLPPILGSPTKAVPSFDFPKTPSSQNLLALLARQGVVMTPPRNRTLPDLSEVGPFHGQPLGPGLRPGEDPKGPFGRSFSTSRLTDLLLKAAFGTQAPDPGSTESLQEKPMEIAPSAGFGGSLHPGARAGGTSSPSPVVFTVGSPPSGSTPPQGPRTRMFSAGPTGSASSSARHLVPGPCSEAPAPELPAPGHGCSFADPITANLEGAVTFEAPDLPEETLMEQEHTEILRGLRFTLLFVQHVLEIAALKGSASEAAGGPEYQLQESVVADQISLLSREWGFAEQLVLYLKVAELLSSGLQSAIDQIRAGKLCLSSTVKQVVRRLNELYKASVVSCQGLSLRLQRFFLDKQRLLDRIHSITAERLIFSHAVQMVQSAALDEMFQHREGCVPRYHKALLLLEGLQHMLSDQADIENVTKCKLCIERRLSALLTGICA
Outline: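 Recombinant ULK1 activity was measured by ADP-Glo luminescence of ADP formed, in 40 mM Tris pH 7.5, 20 mM MgCl₂, 0.1 mg/ml BSA and […]. After the kinase reaction, plates were mixed 2 min and held 40 min at room temperature. Detection reagent was then added for 30 min at room temperature before luminescence was read.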

[2] = system: A549; assay: Antiproliferative activity against human A549 cells assessed as reduction in cell viability after 24 hrs by MTT assay; type: functional, cell-based; settings: A549, 24 h
Outline: (§1)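 Cells seeded at 5.5 × 10⁴ cells/mL in 96-well plates and grown 24 h before exposure to graded compound concentrations. Viability read by MTT after 24 h. A549, MCF-7 and MDA-MB-468 were kept in DMEM with 10% FBS under 5% CO₂; HL60 and U937 in RPMI 1640 with 10% FBS. IC50 taken as mean of triplicate tests.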

[3] = system: U-937; assay: Antiproliferative activity against human U937 cells assessed as reduction in cell viability after 24 hrs by MTT assay; type: functional, cell-based; settings: U-937, 24 h; outline: as §1
[4] = system: HL-60; assay: Antiproliferative activity against human HL60 cells assessed as reduction in cell viability after 24 hrs by MTT assay; type: functional, cell-based; settings: HL-60, 24 h; outline: as §1
[5] = system: MDA-MB-468; assay: Antiproliferative activity against human MDA-MB-468 cells assessed as reduction in cell viability after 24 hrs by MTT assay; type: functional, cell-based; settings: MDA-MB-468, 24 h; outline: as §1
[6] = system: MCF7; assay: Antiproliferative activity against human MCF-7 cells assessed as reduction in cell viability after 24 hrs by MTT assay; type: functional, cell-based; settings: MCF7, 24 h; outline: as §1
[7] = target: T1, Serine/threonine-protein kinase ULK1 (Homo sapiens); assay: Inhibition of human ULK1 in human A549 cells under normal condition assessed as decrease in phosphorylated-Beclin 1(ser15) level by immunoblotting analysis; type: cell-based
Outline: (§2)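 Treated A549 cells, adherent and floating, were collected and lysed in RIPA buffer with protease and phosphatase inhibitors. Lysates were spun at 12,000 g, 4 °C, 15 min, and protein measured by BCA. Proteins were run on SDS-PAGE and moved to nitrocellulose, blocked 1 h in TBST with 5% skim milk, and probed overnight at 4 °C with primary antibodies. HRP secondary antibody was applied 1 h at room temperature, with ECL detection.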

[8] = target: T1, Serine/threonine-protein kinase ULK1 (Homo sapiens); assay: Inhibition of human ULK1 in human A549 cells under nutrient starvation condition assessed as decrease in phosphorylated-Beclin 1(ser15) level by immunoblotting analysis; type: cell-based; outline: as §2
[9] = target: T1, Serine/threonine-protein kinase ULK1 (Homo sapiens); assay: Inhibition of human ULK1 in human A549 cells under normal condition assessed as decrease in phosphorylated-Atg13 (ser318) level by immunoblotting analysis; type: cell-based; outline: as §2
[10] = target: T1, Serine/threonine-protein kinase ULK1 (Homo sapiens); assay: Inhibition of human ULK1 in human A549 cells under nutrient starvation condition assessed as decrease in phosphorylated- Atg13 (ser318) level by immunoblotting analysis; type: cell-based; outline: as §2
[11] = target: T1, Serine/threonine-protein kinase ULK1 (Homo sapiens); assay: Induction of downregulation of ULK1-mediated autophagy in human A549 cells assessed as phosphorylation at Ser317 preincubated for 24 hrs by Western blot analysis; type: cell-based; settings: dose microM <=8, time 24.0 hrs; outline: as §2
[12] = target: T1, Serine/threonine-protein kinase ULK1 (Homo sapiens); assay: Inhibition of ULK1 mediated autophagy in human A549 cells assessed as reduction in conversion of LC3 1 to LC3-2 at 2 to 8 uM measured after 1 hrs by Western blot analysis; type: cell-based; settings: dose 2-8 µM; outline: as §2
[13] = target: T1, Serine/threonine-protein kinase ULK1 (Homo sapiens); assay: Inhibition of ULK1 mediated autophagy in human A549 cells assessed as p62 degradation at 2 to 8 uM measured after 1 hrs by Western blot analysis; type: cell-based; settings: dose 2-8 µM; outline: as §2
[14] = target: T1, Serine/threonine-protein kinase ULK1 (Homo sapiens); assay: Inhibition of ULK1 mediated autophagy in human A549 cells assessed as decrease in beclin1 level at 2 to 8 uM measured after 1 hrs by Western blot analysis; type: cell-based; settings: dose 2-8 µM; outline: as §2
[15] = target: T1, Serine/threonine-protein kinase ULK1 (Homo sapiens); assay: Inhibition of ULK1 mediated autophagy in human A549 cells transfected with GFP-mRFP-LC3 assessed as increase in LC3 puncta measured after 6 hrs by fluorescence microscopic analysis; type: cell-based
Outline: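 A549 cells were transfected with GFP/mRFP-LC3 for 6 h. Transfected cells were used 24 h later, and LC3 puncta were examined by fluorescence microscopy.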

[16] = system: A549; assay: Induction of apoptosis in human A549 cells assessed as reduction in Bcl2 protein expression at 2 to 8 uM by Western blot analysis; type: functional, cell-based; settings: dose 2-8 µM; outline: as §2
[17] = system: A549; assay: Induction of apoptosis in human A549 cells assessed as increase in Bax protein expression at 2 to 8 uM by Western blot analysis; type: functional, cell-based; settings: dose 2-8 µM; outline: as §2
[18] = system: A549; assay: Induction of apoptosis in human A549 cells assessed as increase in caspase 3 protein expression at 2 to 8 uM by Western blot analysis; type: functional, cell-based; settings: dose 2-8 µM; outline: as §2
[19] = system: A549; assay: Induction of apoptosis in human A549 cells assessed as morphological changes upto 8 uM incubated for 24 hrs in dark by Hoechst 33258 staining based fluorescence microscopy; settings: dose microM <=8, time 24.0 hrs

Q: How did the inhibition [1] turn out when `COc1cc(Nc2ncc(Br)c(Oc3ccc([N+](=O)[O-])cc3F)n2)cc(OC)c1OC` was run?
A: 99.2%

Q: And the IC50 [2]?
A: 1.94 µM

Q: And the IC50 [3]?
A: 12.9 µM

Q: And the IC50 [4]?
A: 10.9 µM

Q: And the IC50 [5]?
A: 16.8 µM

Q: What about the IC50 [6] of the same compound?
A: 19.6 µM

Q: And the inhibition [7]?
A: Active

Q: What about the inhibition [8] of the same compound?
A: Active

Q: And the Activity [9]?
A: Active

Q: And the inhibition [10]?
A: Active

Q: And the Activity [11]?
A: Dose-dependent effect

Q: And the inhibition [12]?
A: Active

Q: And the Activity [13]?
A: Active

Q: What about the inhibition [14] of the same compound?
A: Active

Q: What about the Activity [15] of the same compound?
A: Active

Q: And the Activity [16]?
A: Active

Q: And the Activity [17]?
A: Active

Q: What about the Activity [18] of the same compound?
A: Active

Q: What about the Activity [19] of the same compound?
A: Dose-dependent effect
